The source of these data is ChEMBL document CHEMBL3244179, “Potential inhibitors of S-adenosylmethionine-dependent methyltransferases. 7. Role of the ribosyl moiety in enzymatic binding of S-adenosyl-L-homocysteine and S-adenosyl-L-methionine” (J Med Chem, 1978).

For data set [1], the target named is T1, Acetylserotonin O-methyltransferase (Bos taurus) (UniProt P10950).
T1 sequence (whole entry): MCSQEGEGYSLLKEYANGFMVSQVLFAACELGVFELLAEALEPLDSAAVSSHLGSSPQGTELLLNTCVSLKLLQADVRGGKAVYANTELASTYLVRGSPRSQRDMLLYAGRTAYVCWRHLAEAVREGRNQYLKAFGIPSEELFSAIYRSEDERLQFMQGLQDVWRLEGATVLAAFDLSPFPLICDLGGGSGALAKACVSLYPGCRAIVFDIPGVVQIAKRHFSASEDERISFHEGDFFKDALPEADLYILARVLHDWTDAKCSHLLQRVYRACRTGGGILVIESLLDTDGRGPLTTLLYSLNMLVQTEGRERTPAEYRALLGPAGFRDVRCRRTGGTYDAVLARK
Nature of the data set: Inhibition of bovine pineal gland HIOMT at 2 mM by radiochemical technique. The procedure, abridged:
(§1)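 Bovine pineal gland HIOMT, purified by a published method, was tested with inhibitor at 0.2 or 2.0 mM, SAM-14CH3 (0.05 μCi, 1.0 mM final) and N-acetylserotonin (1.0 mM final) in buffer. Incubation was at 37 °C. Product formation was read radiochemically after extraction of the labeled product.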

The target in data set [2] is T2, Phenylethanolamine N-methyltransferase (Bos taurus) (UniProt P10938).
T2 sequence (whole entry): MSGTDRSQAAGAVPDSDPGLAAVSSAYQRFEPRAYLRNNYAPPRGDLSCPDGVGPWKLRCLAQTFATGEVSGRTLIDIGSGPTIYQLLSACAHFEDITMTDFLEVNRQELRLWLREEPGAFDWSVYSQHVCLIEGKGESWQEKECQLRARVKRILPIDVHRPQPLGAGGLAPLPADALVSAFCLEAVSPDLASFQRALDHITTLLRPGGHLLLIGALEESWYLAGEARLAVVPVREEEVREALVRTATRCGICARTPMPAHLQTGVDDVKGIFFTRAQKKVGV
Nature of the data set: Inhibition of bovine adrenal medulla PNMT at 0.2 mM by radiochemical technique. The procedure, abridged:
(§2)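 Bovine adrenal medulla PNMT, purified by a published method, was tested with inhibitor at 0.2 or 2.0 mM, SAM-14CH3 (0.05 μCi, 1.0 mM final) and DL-β-phenylethanolamine (1.0 mM final) in buffer. Incubation was at 37 °C. Activity was measured radiochemically by extracting the labeled product.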

For data set [3], the target named is Histamine N-methyltransferase (Cavia porcellus) (UniProt Q9EST2). Nature of the data set: Inhibition of guinea pig HMT at 2 mM by radiochemical technique. The procedure, abridged: (§3)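 HMT from guinea pig brain, purified by a published method, was tested with inhibitor at 0.2 or 2.0 mM, SAM-14CH3 (0.05 μCi, 1.0 mM final) and histamine (1.0 mM final) in buffer. Incubation was at 37 °C. Activity was measured radiochemically by extracting the radiolabeled product.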

For data set [4] the target is unchanged. Kind of data set: Inhibition of guinea pig HMT at 0.2 mM by radiochemical technique. In short, it runs like this:
as §3

For data set [5], the target named is T1, Acetylserotonin O-methyltransferase (Bos taurus). Kind of data set: Inhibition of bovine pineal gland HIOMT at 0.2 mM by radiochemical technique. The procedure, abridged:
as §1

The target in data set [6] is T3, Catechol O-methyltransferase (Rattus norvegicus) (UniProt P22734).
T3 sequence (whole entry): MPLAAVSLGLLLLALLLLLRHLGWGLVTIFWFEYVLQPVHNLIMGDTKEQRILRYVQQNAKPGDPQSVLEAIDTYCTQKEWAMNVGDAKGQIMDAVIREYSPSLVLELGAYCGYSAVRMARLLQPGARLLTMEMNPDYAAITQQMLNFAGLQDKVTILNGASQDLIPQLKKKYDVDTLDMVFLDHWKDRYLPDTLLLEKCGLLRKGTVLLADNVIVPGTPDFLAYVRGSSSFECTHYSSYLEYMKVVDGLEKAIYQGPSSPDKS
Nature of the data set: Inhibition of Sprague-Dawley rat liver COMT at 2 mM by radiochemical technique. The procedure, abridged:
(§4)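 Rat liver COMT, purified by a published method, was tested with inhibitor at 0.2 or 2.0 mM, SAM-14CH3 (0.05 μCi, 1.0 mM final) and 3,4-dihydroxybenzoate (2.0 mM final) in buffer. Incubation was at 37 °C. Activity was measured radiochemically by extracting the radiolabeled methylated product.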

Data set [7] is described as follows: Retardation factor, Rf of the compound on silica gel GF containing 5% Na2HPO4 by chromatography. Type of data set: physicochemical. In short, it runs like this: (§5)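 TLC plates carried a 250 μm silica gel GF layer. Spots were located visually under UV light, and with ninhydrin for amine-containing compounds.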
For data set [8], the target named is T3, Catechol O-methyltransferase (Rattus norvegicus). Kind of data set: Inhibition of Sprague-Dawley rat liver COMT at 0.2 mM by radiochemical technique. In short, it runs like this:
as §4

Data set [9] has as its target T2, Phenylethanolamine N-methyltransferase (Bos taurus). Nature of the data set: Inhibition of bovine adrenal medulla PNMT at 2 mM by radiochemical technique. The procedure, abridged:
as §2

Data set [10] is described as follows: Retardation factor, Rf of the compound on silica gel GF containing EtOH-HOAc-H2O (20:2:2)/0.1 M phosphate buffer at 7.4 by chromatography. Type of data set: physicochemical. The note with it: pH 7.4. The procedure, abridged: as §5
The target of data set [11] is T3, Catechol O-methyltransferase (Rattus norvegicus). Kind of data set: Inhibition of Sprague-Dawley rat liver COMT at 0.4 mM by radiochemical technique.
The target in data set [12] is T2, Phenylethanolamine N-methyltransferase (Bos taurus). Kind of data set: Inhibition of bovine adrenal medulla PNMT at 0.4 mM by radiochemical technique.
Data set [13] shares this target. Nature of the data set: Inhibition of bovine adrenal medulla PNMT at 1 mM by radiochemical technique.
Data set [14] deals with Histamine N-methyltransferase (Cavia porcellus) (UniProt Q9EST2). Nature of the data set: Inhibition of guinea pig HMT at 0.4 mM by radiochemical technique.
Data set [15] shares this target. Nature of the data set: Inhibition of guinea pig HMT at 1 mM by radiochemical technique.
Data set [16] has as its target T1, Acetylserotonin O-methyltransferase (Bos taurus). Kind of data set: Inhibition of bovine pineal gland HIOMT at 0.4 mM by radiochemical technique.
The target in data set [17] is T3, Catechol O-methyltransferase (Rattus norvegicus). Nature of the data set: Inhibition of Sprague-Dawley rat liver COMT at 1 mM by radiochemical technique.
Data set [18] deals with T1, Acetylserotonin O-methyltransferase (Bos taurus). Nature of the data set: Inhibition of bovine pineal gland HIOMT at 1 mM by radiochemical technique.

Sequence of Histamine N-methyltransferase (Cavia porcellus) (Q9EST2 whole entry): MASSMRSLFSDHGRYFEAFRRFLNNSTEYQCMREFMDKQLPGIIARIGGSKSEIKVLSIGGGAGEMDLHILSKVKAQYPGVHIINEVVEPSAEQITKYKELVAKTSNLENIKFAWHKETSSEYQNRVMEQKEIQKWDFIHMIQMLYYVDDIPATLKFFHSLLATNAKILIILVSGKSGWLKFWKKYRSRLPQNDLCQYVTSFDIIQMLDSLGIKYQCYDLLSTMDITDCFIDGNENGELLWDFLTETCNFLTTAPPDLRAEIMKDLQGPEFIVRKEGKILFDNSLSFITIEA

What is called inhibition is the relative decrease from the control value, in per cent. Turning to `Nc1ncnc2c1ncn2[C@@H](CO)O[C@@H](CO)CSCC[C@@H](N)C(=O)O`, the inhibition in data set [1] turned out to be 26%; in [2] it was 8%; in data set [3], 19%; in [4], 0%; in data set [5] it was 9%; in data set [6] it was 26%. For the same compound, the inhibition in data set [8] was found to be 0%; in [9] it was 16%. In addition, the Rf is listed as 0.65 in data set [7] and 0.72 in [10].
For `Nc1ncnc2c1ncn2[C@@H](CO)O[C@@H](CO)CSCC[C@H](N)C(=O)O`, the inhibition in [1] was 6%; in data set [2], 0%; in data set [3], 0%; in data set [4], 0%; in [5], 0%; in [6], 25%. Moreover, the values for the inhibition in data set [8] and in data set [9] were 2% and 0%, respectively. Moreover, the Rf in data set [7] was 0.65; in [10], 0.72.
For `Nc1ncnc2c1ncn2[C@@H]1O[C@H](CSCC(N)C(=O)O)[C@@H](O)[C@H]1O` (single isomer, unassigned), the inhibition amounted to 33% in data set [1]; 11% in data set [2]; 43% in data set [3]; 14% in data set [4]; 12% in data set [5]; 5% in data set [6]. Besides, the results for the inhibition in [8] and in data set [9] were 0% and 27%, respectively. For the same compound, the Rf in data set [7] came out at 0.74; in [10], 0.79.
As for `Nc1ncnc2c1nnn2[C@@H]1O[C@H](CSCCC(N)C(=O)O)[C@@H](O)[C@H]1O` (single isomer, unassigned), the inhibition in data set [1] turned out to be 89%; in [5], 49%. In addition, the Rf stood at 0.71 in [7] and 0.72 in data set [10].
Turning to `C[S+](CC[C@@H](N)C(=O)O)C[C@H](CO)O[C@H](CO)n1cnc2c(N)ncnc21` (some centres undefined), the inhibition in data set [1] came to 8%; in [2], 1%; in data set [3], 0%; in data set [4] it was 0%; in data set [5], 0%; in data set [6], 14%. The inhibition stood at 7% in data set [8] and 21% in data set [9]. For the same compound, the Rf in [7] is on record as 0.46; in data set [10], 0.11.
With `Nc1ncnc2c1nnn2[C@@H](CO)O[C@@H](CO)CSCC[C@@H](N)C(=O)O`, the inhibition in [1] is 31%; in data set [2], 0%; in data set [3], 0%; in data set [4], 0%; in [5] it was 12%; in [6], 17%. Besides, the inhibition was found to be 0% in [8] and 10% in data set [9]. The Rf in [7] was found to be 0.69; in data set [10], 0.58.
Regarding `Nc1ncnc2c1ncn2[C@@H](CO)O[C@@H](CO)C[S+]([O-])CC[C@@H](N)C(=O)O` (some centres undefined), the inhibition in [1] stood at 16%; in [2], 9%; in data set [3] it was 0%; in data set [4] it was 0%; in data set [5], 7%; in data set [6], 22%. Besides, the inhibition in data set [8] was found to be 5%; in data set [9], 17%. The Rf in data set [7] came to 0.6; in data set [10] it was 0.74.
On to `Nc1nnnc2c1ncn2[C@@H]1O[C@H](CSCCC(N)C(=O)O)[C@@H](O)[C@H]1O` (single isomer, unassigned), for which the inhibition in data set [11] is 3%; in data set [12] it was 38%; in data set [13], 58%; in [14], 0%; in data set [15] it was 8%; in [16], 23%. Moreover, the results for the inhibition in data set [17] and in [18] were 6% and 39%, respectively. In addition, the Rf in data set [7] was found to be 0.7; in [10], 0.79.
In the case of `Nc1nnnc2c1ncn2[C@@H](CO)O[C@@H](CO)CSCC[C@@H](N)C(=O)O`, the inhibition in data set [1] worked out at 25%; in data set [2] it was 0%; in data set [3] it was 0%; in data set [4], 0%; in data set [5], 18%; in [6], 5%. The inhibition in data set [8] came out at 4%; in data set [9] it was 15%. Moreover, the Rf in data set [7] is 0.69; in data set [10], 0.66.
`Nc1ncnc2c1ncn2[C@@H]1O[C@H](CSCC[C@H](N)C(=O)O)[C@@H](O)[C@H]1O` [S-ADENOSYLHOMOCYSTEINE]: the inhibition in data set [1] turned out to be 94%; in data set [2], 49%; in [3], 89%; in [4], 40%; in data set [5], 71%; in data set [6], 87%. Further, the inhibition in data set [8] was found to be 39%; in data set [9], 92%. Moreover, the Rf in data set [7] and in [10] was 0.73 each time.
`Nc1ncnc2c1ncn2[C@@H]1O[C@H](C[S+]([O-])CC[C@@H](N)C(=O)O)[C@@H](O)[C@H]1O` (some centres undefined): the inhibition amounted to 0% in data set [1]; 10% in [2]; 9% in [3]; 0% in data set [4]; 0% in [5]; 42% in data set [6]. The inhibition worked out at 14% in data set [8] and 22% in data set [9]. In addition, the figures for the Rf in data set [7] and in [10] were 0.72 and 0.74, respectively.
For the compound `C[S+](CC[C@H](N)C(=O)[O-])C[C@H]1O[C@@H](n2cnc3c(N)ncnc32)[C@H](O)[C@@H]1O` (some centres undefined) [ADEMETIONINE], the Rf was found to be 0.34 in data set [7] and 0.2 in [10].
Regarding `Nc1ncnc2c1ncn2[C@@H]1O[C@H](CSCCC(N)C(=O)O)[C@@H](O)[C@H]1O` (single isomer, unassigned), the inhibition came to 6% in data set [1]; 14% in data set [2]; 99% in data set [3]; 73% in data set [4]; 1% in data set [5]; 22% in data set [6]. For the same compound, the results for the inhibition in data set [8] and in data set [9] were 5% and 32%, respectively.
For the compound `Nc1ncnc2c1ncn2[C@@H](CO)O[C@@H](CO)CSC[C@@H](N)C(=O)O`, the inhibition is 0% in [1]; 10% in data set [2]; 3% in data set [3]; 0% in data set [4]; 0% in data set [5]; 12% in data set [6]. The inhibition in data set [8] turned out to be 0%; in data set [9], 15%. Besides, the Rf was 0.63 in data set [7] and 0.75 in data set [10].
